{"source": "ChEMBL document CHEMBL1629583", "about": "“Establishment of in vitro susceptibility testing methodologies and comparative activities of piperacillin in combination with the penem {beta}-lactamase inhibitor BLI-489” (2009)", "format_in_all_cases": "functional", "key": {"[1]": {"test_system": "Acinetobacter calcoaceticus", "experiment": "Antimicrobial activity against Acinetobacter calcoaceticus clinical isolate after 18 to 22 hrs by broth microdilution method in presence of beta-lactamase inhibitor Tazobactam", "summary_of_the_method": "(§1)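 Piperacillin-tazobactam was tested on recent clinical isolates by CLSI broth microdilution in Mueller-Hinton II broth, with tazobactam at constant 4 μg/ml. Wells held 10^5 CFU/ml and were incubated 18 to 22 h at 35°C in ambient air. MIC was the lowest concentration with no growth visible to the unaided eye.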"}, "[2]": {"test_system": "Staphylococcus epidermidis", "experiment": "Antimicrobial activity against methicillin-susceptible Staphylococcus epidermidis clinical isolate after 18 to 22 hrs by broth microdilution method in presence of beta-lactamase inhibitor BLI-489", "summary_of_the_method": "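Piperacillin serially diluted with BLI-489 held at a constant 4 μg/ml, by CLSI broth microdilution in Mueller-Hinton II broth. Inoculum was 10^5 CFU/ml. Plates were incubated 18 to 22 h at 35°C in ambient air. MIC was the lowest concentration completely inhibiting growth seen by the unaided eye.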"}, "[3]": {"test_system": "Proteus vulgaris", "experiment": "Antimicrobial activity against Proteus vulgaris clinical isolate after 18 to 22 hrs by broth microdilution method in presence of beta-lactamase inhibitor BLI-489", "summary_of_the_method": "(§2)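 CLSI broth microdilution in Mueller-Hinton II broth. Serial dilutions of piperacillin were tested with BLI-489 held at a constant 4 μg/ml. Inoculum was 10^5 CFU/ml. Plates were incubated 18 to 22 h at 35°C in ambient air. MIC was the lowest concentration giving complete growth inhibition by unaided eye.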"}, "[4]": {"test_system": "Klebsiella pneumoniae", "experiment": "Antimicrobial activity against Klebsiella pneumoniae clinical isolate after 18 to 22 hrs by broth microdilution method in presence of beta-lactamase inhibitor Tazobactam", "summary_of_the_method": "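Piperacillin-tazobactam was tested by CLSI broth microdilution in Mueller-Hinton II broth against clinical isolates. Inoculum was 10^5 CFU/ml, with 18 to 22 h incubation at 35°C in ambient air. MIC was read as the lowest concentration completely inhibiting visible growth.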"}, "[5]": {"test_system": "Bacteroides uniformis", "experiment": "Antimicrobial activity against Bacteroides uniformis clinical isolate after 18 to 22 hrs by broth microdilution method in presence of beta-lactamase inhibitor BLI-489"}, "[6]": {"test_system": "Klebsiella aerogenes", "experiment": "Antimicrobial activity against Enterobacter aerogenes clinical isolate after 18 to 22 hrs by broth microdilution method in presence of beta-lactamase inhibitor Tazobactam", "summary_of_the_method": "as §1"}, "[7]": {"test_system": "Haemophilus influenzae", "experiment": "Antimicrobial activity against beta-lactamase-producing Haemophilus influenzae clinical isolate after 18 to 22 hrs by broth microdilution method in presence of beta-lactamase inhibitor BLI-489", "summary_of_the_method": "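Haemophilus isolates were tested in Haemophilus test medium by CLSI broth microdilution. Serial piperacillin dilutions carried BLI-489 fixed at 4 μg/ml. Inoculum was 10^5 CFU/ml, incubated 18 to 22 h at 35°C in ambient air. MIC was the lowest concentration completely inhibiting growth by eye.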"}, "[8]": {"test_system": "Enterococcus faecalis", "experiment": "Antimicrobial activity against Enterococcus faecalis clinical isolate after 18 to 22 hrs by broth microdilution method in presence of beta-lactamase inhibitor Tazobactam", "summary_of_the_method": "(§3)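 CLSI broth microdilution in Mueller-Hinton II broth. Antibiotic in serial dilution with the β-lactamase inhibitor held at a constant 4 μg/ml. Inoculum 10^5 CFU/ml. Incubated 18 to 22 h at 35°C in ambient air.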"}, "[9]": {"test_system": "Klebsiella pneumoniae", "experiment": "Antimicrobial activity against class A extended spectrum beta-lactamase- and class D OXA- producing Klebsiella pneumoniae clinical isolate after 18 to 22 hrs by broth microdilution method in presence of beta-lactamase inhibitor BLI-489", "summary_of_the_method": "as §2"}, "[10]": {"test_system": "Bacteroides thetaiotaomicron", "experiment": "Antimicrobial activity against Bacteroides thetaiotaomicron clinical isolate after 18 to 22 hrs by broth microdilution method"}, "[11]": {"test_system": "Acinetobacter johnsonii", "experiment": "Antimicrobial activity against Acinetobacter johnsonii clinical isolate after 18 to 22 hrs by broth microdilution method in presence of beta-lactamase inhibitor Tazobactam", "summary_of_the_method": "as §1"}, "[12]": {"test_system": "Bacteroides uniformis", "experiment": "Antimicrobial activity against Bacteroides uniformis clinical isolate after 18 to 22 hrs by broth microdilution method"}, "[13]": {"test_system": "Klebsiella pneumoniae", "experiment": "Antimicrobial activity against class A extended spectrum beta-lactamase- producing Klebsiella pneumoniae clinical isolate after 18 to 22 hrs by broth microdilution method in presence of beta-lactamase inhibitor Tazobactam", "summary_of_the_method": "(§4)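 CLSI broth microdilution of piperacillin-tazobactam in Mueller-Hinton II broth with serial dilutions. Inoculum was 10^5 CFU/ml. Incubation was 18 to 22 h at 35°C in ambient air. MIC was read as the lowest concentration giving complete inhibition of growth visible to the unaided eye.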"}, "[14]": {"test_system": "Enterococcus avium", "experiment": "Antimicrobial activity against Enterococcus avium clinical isolate after 18 to 22 hrs by broth microdilution method in presence of beta-lactamase inhibitor BLI-489", "summary_of_the_method": "(§5)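 CLSI broth microdilution in Mueller-Hinton II broth. Piperacillin serial dilutions were combined with BLI-489 held constant at 4 μg/ml. Inoculum was 10^5 CFU/ml. Plates were incubated 18 to 22 h at 35°C in ambient air. MIC was the lowest concentration completely inhibiting growth seen by the unaided eye. Piperacillin-tazobactam interpretive criteria were applied.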"}, "[15]": {"test_system": "Proteus mirabilis", "experiment": "Antimicrobial activity against Proteus mirabilis clinical isolate after 18 to 22 hrs by broth microdilution method in presence of beta-lactamase inhibitor BLI-489", "summary_of_the_method": "as §2"}, "[16]": {"test_system": "Staphylococcus aureus", "experiment": "Antimicrobial activity against methicillin-susceptible Staphylococcus aureus clinical isolate after 18 to 22 hrs by broth microdilution method in presence of beta-lactamase inhibitor Tazobactam", "summary_of_the_method": "as §4"}, "[17]": {"test_system": "Enterococcus faecium", "experiment": "Antimicrobial activity against vancomycin-resistant Enterococcus faecium clinical isolate after 18 to 22 hrs by broth microdilution method in presence of beta-lactamase inhibitor BLI-489", "summary_of_the_method": "as §3"}, "[18]": {"test_system": "Bacteroides fragilis", "experiment": "Antimicrobial activity against Bacteroides fragilis clinical isolate after 18 to 22 hrs by broth microdilution method in presence of beta-lactamase inhibitor BLI-489"}, "[19]": {"test_system": "Haemophilus influenzae", "experiment": "Antimicrobial activity against beta-lactamase-producing Haemophilus influenzae clinical isolate after 18 to 22 hrs by broth microdilution method in presence of beta-lactamase inhibitor Tazobactam", "summary_of_the_method": "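[…] was used for CLSI broth microdilution with piperacillin-tazobactam. Inoculum was 10^5 CFU/ml, incubated 18 to 22 h at 35°C in ambient air. MIC was the lowest concentration with no growth visible to the unaided eye.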"}, "[20]": {"test_system": "Enterococcus faecium", "experiment": "Antimicrobial activity against vancomycin-resistant Enterococcus faecium clinical isolate after 18 to 22 hrs by broth microdilution method in presence of beta-lactamase inhibitor Tazobactam", "summary_of_the_method": "as §3"}, "[21]": {"test_system": "Acinetobacter junii", "experiment": "Antimicrobial activity against Acinetobacter junii clinical isolate after 18 to 22 hrs by broth microdilution method in presence of beta-lactamase inhibitor BLI-489", "summary_of_the_method": "as §5"}}, "data": [{"smiles": "CCN1CCN(C(=O)N[C@@H](C(=O)N[C@@H]2C(=O)N3[C@@H]2SC(C)(C)[C@@H]3C(=O)O)c2ccccc2)C(=O)C1=O", "note": "[PIPERACILLIN]", "values": [{"measurement": "MIC50", "setting": "[1]", "result": "> 128", "unit": "µg/mL"}, {"measurement": "MIC90", "setting": "[1]", "result": "> 128", "unit": "µg/mL"}, {"measurement": "MIC", "setting": "[2]", "result": "≤ 0.004", "unit": "µg/mL"}, {"measurement": "MIC50", "setting": "[2]", "result": "≤ 0.004", "unit": "µg/mL"}, {"measurement": "MIC90", "setting": "[2]", "result": "≤ 0.004", "unit": "µg/mL"}, {"measurement": "MIC50", "setting": "[3]", "result": 0.5, "unit": "µg/mL"}, {"measurement": "MIC90", "setting": "[3]", "result": 1, "unit": "µg/mL"}, {"measurement": "MIC50", "setting": "[4]", "result": 2, "unit": "µg/mL"}, {"measurement": "MIC90", "setting": "[4]", "result": 16, "unit": "µg/mL"}, {"measurement": "MIC50", "setting": "[5]", "result": 4, "unit": "µg/mL"}, {"measurement": "MIC90", "setting": "[5]", "result": 8, "unit": "µg/mL"}, {"measurement": "MIC50", "setting": "[6]", "result": 64, "unit": "µg/mL"}, {"measurement": "MIC90", "setting": "[6]", "result": 128, "unit": "µg/mL"}, {"measurement": "MIC", "setting": "[7]", "result": "≤ 0.004", "unit": "µg/mL"}, {"measurement": "MIC50", "setting": "[7]", "result": "≤ 0.004", "unit": "µg/mL"}, {"measurement": "MIC90", "setting": "[7]", "result": "≤ 0.004", "unit": "µg/mL"}, {"measurement": "MIC", "setting": "[8]", "result": 2, "unit": "µg/mL"}, {"measurement": "MIC50", "setting": "[8]", "result": 2, "unit": "µg/mL"}, {"measurement": "MIC90", "setting": "[8]", "result": 4, "unit": "µg/mL"}, {"measurement": "MIC50", "setting": "[9]", "result": 8, "unit": "µg/mL"}, {"measurement": "MIC90", "setting": "[9]", "result": 64, "unit": "µg/mL"}, {"measurement": "MIC50", "setting": "[10]", "result": 32, "unit": "µg/mL"}, {"measurement": "MIC90", "setting": "[10]", "result": "> 128", "unit": "µg/mL"}, {"measurement": "MIC50", "setting": "[11]", "result": "≤ 0.12", "unit": "µg/mL"}, {"measurement": "MIC90", "setting": "[11]", "result": 32, "unit": "µg/mL"}, {"measurement": "MIC50", "setting": "[12]", "result": 16, "unit": "µg/mL"}, {"measurement": "MIC90", "setting": "[12]", "result": 32, "unit": "µg/mL"}, {"measurement": "MIC50", "setting": "[13]", "result": 32, "unit": "µg/mL"}, {"measurement": "MIC90", "setting": "[13]", "result": "> 128", "unit": "µg/mL"}, {"measurement": "MIC50", "setting": "[14]", "result": 8, "unit": "µg/mL"}, {"measurement": "MIC90", "setting": "[14]", "result": 32, "unit": "µg/mL"}, {"measurement": "MIC50", "setting": "[15]", "result": 0.25, "unit": "µg/mL"}, {"measurement": "MIC90", "setting": "[15]", "result": 0.5, "unit": "µg/mL"}, {"measurement": "MIC50", "setting": "[16]", "result": 1, "unit": "µg/mL"}, {"measurement": "MIC90", "setting": "[16]", "result": 2, "unit": "µg/mL"}, {"measurement": "MIC50", "setting": "[17]", "result": "> 128", "unit": "µg/mL"}, {"measurement": "MIC50", "setting": "[18]", "result": 0.25, "unit": "µg/mL"}, {"measurement": "MIC90", "setting": "[18]", "result": 0.5, "unit": "µg/mL"}, {"measurement": "MIC50", "setting": "[19]", "result": 0.008, "unit": "µg/mL"}, {"measurement": "MIC90", "setting": "[19]", "result": 0.03, "unit": "µg/mL"}, {"measurement": "MIC", "setting": "[20]", "result": "> 128", "unit": "µg/mL"}, {"measurement": "MIC50", "setting": "[20]", "result": "> 128", "unit": "µg/mL"}, {"measurement": "MIC50", "setting": "[21]", "result": 4, "unit": "µg/mL"}, {"measurement": "MIC90", "setting": "[21]", "result": 16, "unit": "µg/mL"}]}]}
